Data as given in publication PMC6474797 (ACS chemical biology, 2019).

Key:
[1] = Critical aggregation concentration; assay type: physicochemical
In short: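 Colloids were formulated in PBS with 0.01% UP80 and 10 μM of a cholesteryl BODIPY FRET pair (FL C12 donor, 542/563 C11 acceptor; 0.875:0.125) added to the drug stock. They were diluted 10-fold into PBS or serum media and read by fluorescence (excitation 490 nm, acceptor emission 575 nm). Dye-free comparison was by DLS scattering intensity (830 nm laser, 158° detector).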

[2] = with PLAC–PEG polymer, compared with PPD colloids; cited from earlier work

Compound | measured CAC with or without BODIPY dyes ([1]; PBS, fluorescence versus light scattering methods) | critical aggregation concentration (CAC) ([1]; protein-free media, light scattering (Figure S3)) | critical aggregation concentration (CAC) ([1]; serum-containing media, colloids with 10 μM BODIPY FRET pair, 0.01% UP80, diluted 10-fold, fluorescence intensity) | drug loading [2]
C[C@]12CC[C@@H]3c4ccc(O)cc4C[C@@H](CCCCCCCCC[S+]([O-])CCCC(F)(F)C(F)(F)F)[C@H]3[C@@H]1CC[C@@H]2O (stereo partly shown) [fulvestrant] | no difference | low micromolar | increased with serum content | 
CC(=O)O[C@@]12CO[C@@H]1C[C@H](O)[C@@]1(C)C(=O)[C@H](O)C3=C(C)[C@@H](OC(=O)[C@H](O)[C@@H](NC(=O)OC(C)(C)C)c4ccccc4)C[C@@](O)([C@@H](OC(=O)c4ccccc4)[C@H]21)C3(C)C [docetaxel] |  |  |  | significantly lower drug loading
